Screening results as filed in PubChem BioAssay.
Shown is part of a subset that was picked to be rich in hits.
CHOP inhibitor: inhibitors of CHOP induction in ER stress response | CHO-K1 CHOP-promoter luciferase, tunicamycin-induced, 15-18 h | 220,000 tested, 3.8% active | inhibition, % at 10 µM;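 active means compounds that reduced the stress-induced luciferase reporter signal by more than about 70% of percent inhibition, limit read from the data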;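 further: 0% = tunicamycin plus vehicle and 100% = wells without tunicamycin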
UCH37 inh: human UCH37 deubiquitinating enzyme inhibition; Q9Y5K5; purified proteasome/UCH37, Ub-AMC cleavage fluorescence; inhibition, % (no concentration beside the values); 330,000 tested, 0.33% active; AID 588478;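 active means mean inhibition over replicate wells above about 20%, limit read from the data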;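 further: 0% = compound-free wells with enzyme and 100% = wells lacking proteasome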
Target sequence (Q9Y5K5 whole entry, looked up): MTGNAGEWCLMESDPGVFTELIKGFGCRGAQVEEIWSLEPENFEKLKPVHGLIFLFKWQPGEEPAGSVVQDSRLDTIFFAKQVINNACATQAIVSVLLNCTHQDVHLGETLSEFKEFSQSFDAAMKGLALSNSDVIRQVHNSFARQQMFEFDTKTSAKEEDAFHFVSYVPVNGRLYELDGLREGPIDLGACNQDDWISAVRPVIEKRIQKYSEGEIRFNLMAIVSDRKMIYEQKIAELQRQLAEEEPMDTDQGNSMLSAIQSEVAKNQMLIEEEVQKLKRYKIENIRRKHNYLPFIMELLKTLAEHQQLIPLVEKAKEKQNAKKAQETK
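Material: human UCH37 enzyme supplied as purified proteasome complex / Amount: 0.15 nM proteasome as dispensed / Buffer or medium: pH 7.4 Tris-HCl (50 mM) with ovalbumin, ATP-MgCl2, DTT / Times: preincubation 30 min, reaction 25 min, room temperature / Technique: AMC fluorescence from Ub-AMC cleavage, excitation 355 nm, emission 460 nm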
XBP1 UPR activ: adaptive UPR (XBP1) activation; CHO-XBP1 luciferase reporter, IRE1-XBP1 UPR activation, luminescence; percent of tunicamycin response, DMSO as zero; AID 463104; 330,000 tested, 0.33% active; activation, % at 20 µM;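 active means versus positive control, 20 µM dose yields 30% or more activation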;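 further: 100% = tunicamycin at 10 µg/mL and 0% = DMSO only wells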
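incubation = overnight seeding at 37 °C, 6 h compound treatment at 37 °C | assay system = CHO-XBP1 cells stably carrying IRE1-XBP1-driven luciferase reporter | input = 1000 cells per well | detection = luciferase luminescence | dosing = single point, 20 µM final compound, 1% DMSO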
UPR CHOP act: apoptotic UPR (CHOP) activation; CHO-CHOP luciferase reporter, luminescence; percent of tunicamycin response over DMSO baseline; activation, % at 10 µM; 330,000 tested, 0.34% active; AID 449763;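 active means at 10 µM dose, activation of 40% or more, normalized to positive control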;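 further: 100% = tunicamycin at 10 µg/mL and 0% = DMSO alone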
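Test system: CHO CHOP reporter cells. Input: 500 CHO-CHOP cells per well. Medium: F12 with 10% FBS. Technique: luciferase luminescence. Measure: percent activation relative to tunicamycin control. Dosing: 10 µM compound, 0.5% DMSO. Timing: 16-18 h cell attachment, then 6 h compound exposure, 37 °C.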
Fh CTSL1 inh: cathepsin L1 inhibition, PFM18AAP counter-screen; AID 1906; inhibition, % at 5.96 µM; 300,000 tested, 0.49% active; recombinant F. hepatica cathepsin L1, Z-Leu-Arg-MCA fluorescence;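 active means inhibition above the mean of all tested compounds plus 3 SD, set per screening campaign, cut at about 17% in these data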;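 further: 0% = plate median of test compound wells and 100% = 1 µM Z-Phe-Ala-diazomethylketone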
* = called active by the depositor; · = no result shown.

SMILES | CHOP inhibitor | UCH37 inh | XBP1 UPR activ | UPR CHOP act | Fh CTSL1 inh
Cc1ccc(N2CCN(CC(O)COc3cccc(C)c3)CC2)cc1 (stereo not drawn) | 6 | 0 | -2 | -2 | 2
CCNc1nc(SCC(=O)Nc2ccc(Cl)c(Cl)c2)nc(N(C)C)n1 | 79* | 1 | 1 | 0 | -1
CCCn1c(SCc2ccc(Cl)cc2)nc2c1c(=O)[nH]c(=O)n2C | 82* | 0 | 19 | 1 | 7
COC(=O)Nc1nnc(-c2ccco2)s1 | 0 | -16 | 2 | 0 | 1
CC(C)c1ccc(CNC(=O)CSCC(=O)Nc2ccc3ccccc3c2)cc1 | 86* | 3 | -2 | 3 | 0
OC(CN1c2ccccc2Sc2ccccc21)Cn1nnc2ccccc21 (stereo not drawn) | 63 | 3 | 3 | 5 | 17*
O=C1c2ccccc2NC(c2ccc(O)cc2)N1N=Cc1ccc(O)cc1 (stereo not drawn) | · | -4 | · | · | ·
CN1CCN(C(=O)C2=C[C@@H](c3ccccc3)C[C@@H](OCc3ccc(CO)cc3)O2)CC1 | -1 | 0 | 2 | 0 | 0
Cn1c(C(=O)N2CCCC(C(=O)NCCCSC3CCCCC3)C2)cc2sccc21 (stereo not drawn) | 74* | · | -3 | 1 | -8
CCC(=O)N(C)CCc1cc2c(c(OC)c1C=NNC(=O)c1ccc(Br)cc1)OCO2 | · | 4 | · | · | ·
CC(C)Cn1c(N)c(C(=O)COC(=O)[C@H](C)NC(=O)c2ccccc2Cl)c(=O)n(C)c1=O | · | 6 | -4 | -1 | 20*
O=C(ON=Cc1ccc(N2CCOCC2)c([N+](=O)[O-])c1)c1ccc(F)cc1 | · | -4 | · | · | ·
Cc1ccc(C(=O)CSc2nnc(CNc3ccc(C)cc3C)o2)cc1 | 72* | 0 | 4 | 0 | 1
Cc1cc(NC(=O)Cn2nnc3sc4c(c3c2=O)CCCC4)no1 | 61 | 0 | 3 | -1 | -1
COc1ccc(C(=O)ON=Cc2ccc(S(=O)(=O)c3ccc(Cl)cc3)nc2)cc1 | · | -6 | · | · | ·
CCc1ccccc1NC1c2ccccc2C(=O)N1Cc1ccco1 (stereo not drawn) | 75* | 5 | 0 | 2 | 2
COc1cccc(C2=NN(C(=O)c3cccs3)C(O)(C(F)(F)F)C2)c1 (stereo not drawn) | 75* | 5 | 11 | 1 | -1
CN(C)c1ccc(NC(=O)Nc2cccc3ccccc23)cc1 | 86* | 1 | -2 | 5 | 7
COc1ccc(C=NNC(=O)c2ccn[nH]2)cc1COc1ccc(Cl)cc1 | · | 0 | · | · | ·
Cc1cc(C(=O)NN=Cc2ccc(OC(=O)c3ccccc3Br)cc2)n[nH]1 | · | 0 | · | · | ·
COC(=O)[C@@H]1CCCN1C(=O)[C@@H](NC(=O)OC(C)(C)C)C(C)C | · | 2 | -5 | 0 | 0
O=C(CSc1ccc(Cl)cc1)Nc1cccc(-c2nc3ncccc3o2)c1 | 73* | -3 | 0 | 1 | 3
CCOc1cc(/C=C2/C(=N)N3OC(C)=CC3=NC2=O)ccc1OCCOc1ccccc1 | 92* | -35 | 4 | -3 | -2
CN1CCN(C(=O)C2CCC(CNS(=O)(=O)c3cccc4cccnc34)CC2)CC1 (stereo not drawn) | -9 | 3 | -5 | 1 | 3
Cc1cc(C)c(OCC(=O)N/N=C/c2ccc3c(c2)OCO3)c(C)c1 | 73* | · | 1 | -1 | 0
SMILES | CHOP inhibitor | UCH37 inh | XBP1 UPR activ | UPR CHOP act | Fh CTSL1 inh
Cc1cc(C=Nn2cnnc2)c(C)n1-c1ccc(Cl)cc1 | · | 3 | · | · | ·
Cc1ccc(S(=O)(=O)CNC(=O)c2ccccc2)cc1 | 27 | 0 | -1 | 0 | 36*
CCc1ccc(CNc2ccc(O)cc2)cc1 | · | -3 | 3 | 1 | 105*
Cc1cc(C)nc(SCc2nnc(SCC(=O)Nc3ccc(Cl)c(C(F)(F)F)c3)o2)n1 | 75* | 0 | -2 | 1 | 5
CC(=O)c1c(C)[nH]c(C(=O)N2CCN(c3ccc(F)cc3)CC2)c1C | 84* | 5 | -2 | 0 | 0
CS(=O)(=O)N1CCC(C(=O)Nc2cc(C(F)(F)F)ccc2Cl)CC1 | -10 | 1 | -7 | -1 | -4
CCc1cc(C(=O)OC)c(NC(=O)CC2Nc3cc(C)c(C)cc3NC2=O)s1 (stereo not drawn) | 103* | 2 | 1 | 3 | -4
O=C(NN=Cc1cccc2ccccc12)c1ccc(CN2CCOCC2)cc1 | · | 4 | · | · | ·
Cc1ccc2nc(SCC(=O)NN=Cc3ccco3)cc(C)c2c1 | · | 3 | · | · | ·
COc1ccc(C=NOC(=O)c2ccc(Cl)cc2)c(Cl)c1OC | · | 2 | · | · | ·
Cc1ccc(NS(=O)(=O)c2ccc(C3CCCCC3)cc2)cc1 | 95* | 5 | -3 | -1 | 5
COc1ccc(Cc2nc3ccccc3n2CC(=O)NN=Cc2ccc(O)cc2)cc1OC | · | 6 | · | · | ·
Cc1ccccc1OCC(=O)Nc1cccc(C(=O)O)c1 | 89* | 0 | · | · | ·
O=C(COC(=O)c1ccc([N+](=O)[O-])s1)c1ccc[nH]1 | · | · | -3 | 0 | ·
C/C(C=NNC(=O)NC1CCCCC1)=C\c1ccccc1 | · | 2 | · | · | ·
CC1=NNC(=O)/C1=C\c1cn(-c2ccccc2)nc1-c1ccc(Cl)cc1 | 108* | 3 | -6 | -10 | 0
CCc1ccccc1NC(=S)N1CCN(c2ccccc2F)CC1 | · | 4 | -2 | -2 | 19*
CCOC(=O)N1CCN(c2nc(-c3ccc(F)cc3)cs2)CC1 | 78* | 3 | 4 | 2 | -1
O=C(CCc1ccccc1)Nc1nnc(-c2ccc3c(c2)CCCC3)o1 | 94* | · | 1 | 4 | 2
CCCC(=O)N=C1SC2CS(=O)(=O)CC2N1c1ccc(-c2nc3ccc(C)cc3s2)cc1 (stereo not drawn) | 77* | -134 | 65* | 18 | 0
CC(C)(Oc1ccc(Cl)cc1)C(=O)OCn1nnc2ccccc2c1=O | 78* | 2 | -1 | 0 | -2
CSc1nc(C)c2c(n1)N(c1cccc(C)c1)CC2 | 88* | -2 | -1 | 0 | -2
CCn1ncc(C=NNC(=O)c2cc(-c3ccc(C)cc3C)nc3ccccc23)c1C | · | -1 | · | · | ·
Cc1ccc(NC(=O)N/C=C/c2ccc(Cl)cc2)cc1 | 10 | 4 | 2 | 5 | -1
Cn1c(CNC(=O)CCNC(=O)c2cccc(Br)c2)cc(=O)n(C)c1=O | · | 4 | -1 | 0 | 36*
SMILES | CHOP inhibitor | UCH37 inh | XBP1 UPR activ | UPR CHOP act | Fh CTSL1 inh
CCOC(=O)C1=C(C)NC(=O)NC1c1ccc(-c2ccc(Cl)cc2)o1 (stereo not drawn) | 45 | -3 | 0 | -2 | 0
Oc1c(I)cc(Cl)c2cccnc12 | 85* | 1 | -1 | 0 | -3
Cc1ccc(N2CCN(c3ccc(C)cc3)C2c2cccnc2)cc1 | 76* | 1 | -3 | 1 | 0
CCCCCCP(=O)(O)c1ccccc1 | 14 | 1 | -1 | 3 | 0
Cc1cc([N+](=O)[O-])ccc1-c1ccc(C2Nc3ccccc3C(=O)N2O)o1 (stereo not drawn) | 76* | 5 | 0 | 1 | -3
COc1cc(C(=O)NCC(=O)Nc2ccc(F)c(F)c2)ccc1OCC(=O)N1CCOCC1 | · | 4 | -1 | -1 | 20*
O=[N+]([O-])c1ccccc1CNC(Cc1ccccc1)c1ccccc1 (stereo not drawn) | 80* | 0 | -4 | 2 | 5
